Test results published in ChEMBL document CHEMBL4425145, “Discovery of New Anti-Schistosomal Hits by Integration of QSAR-Based Virtual Screening and High Content Screening” (J Med Chem, 2016).
The source made the active and inactive calls. The rule behind the calls is not given here.

Legend:
Schistosoma mansoni [1] = experiment: Antischistosomal activity against Schistosoma mansoni BH schistosomula assessed as inhibition of parasite motility after 48 hrs by HCS microscopic analysis; assay type: functional, organism-based
How it was run: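 Schistosomula obtained from cercariae by vortex tail shedding (5 min), held overnight in Medium 169 under 5% CO2 at 120 per well. Dosed at 0.31–20 μM against DMSO 0.625% for 48 h. Motility taken by automated bright-field imaging as average object displacement, adjusted to DMSO control wells. EC50 from a four-parameter logistic fit.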

Schistosoma mansoni [2] = experiment: Antischistosomal activity against Schistosoma mansoni BH schistosomula assessed as inhibition of parasite motility at 20 uM after 48 hrs by HCS microscopic analysis; assay type: functional, organism-based
How it was run: (§1)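 Cercariae vortexed at maximum speed for 5 min to shed tails and transform to schistosomula. Larvae resuspended in Medium 169 at 120 per well and held overnight under 5% CO2 before dosing. Exposed 48 h at 20 μM, vehicle DMSO 0.625%. Automated bright-field HCS imaging; Bayesian phenotype and motility scores adjusted to DMSO control wells on each plate.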

Papain = target: T1, Papain (Carica papaya, UniProt P00784); experiment: Inhibition of papaya papain using Z-FR-AMC fluorogenic peptide substrate preincubated for 5 mins followed by substrate addition
T1 sequence (P00784 whole entry): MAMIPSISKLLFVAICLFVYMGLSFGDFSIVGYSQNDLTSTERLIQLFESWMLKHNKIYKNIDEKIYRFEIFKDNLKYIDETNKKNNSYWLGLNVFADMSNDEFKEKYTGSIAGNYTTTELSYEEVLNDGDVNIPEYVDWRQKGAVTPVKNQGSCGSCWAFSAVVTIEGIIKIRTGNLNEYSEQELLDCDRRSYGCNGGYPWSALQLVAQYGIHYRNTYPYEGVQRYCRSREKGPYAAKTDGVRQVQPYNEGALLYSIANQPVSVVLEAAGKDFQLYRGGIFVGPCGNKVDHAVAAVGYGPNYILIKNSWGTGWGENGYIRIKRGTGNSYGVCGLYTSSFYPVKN
How it was run: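 Papain (5 μg/mL) in 100 mM sodium acetate, pH 3.5, at 37 °C. Pre-incubated 5 min with compound at 20 and 100 μM, then reaction started with 50 μM Z-FR-AMC fluorogenic substrate. E-64 used as positive control.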

Schistosoma mansoni [3] = experiment: Antischistosomal activity against adult male Schistosoma mansoni BH assessed as inhibition of parasite motility up to 72 hrs by HCS microscopic analysis; assay type: functional, organism-based
How it was run: (§2)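 Adult worms perfused from portal hepatic and mesenteric veins of Swiss mice 42–49 days after percutaneous infection with 150 ± 10 cercariae. Worms held singly in DMEM with 10% FCS and 2 mM L-glutamine overnight at 37 °C, 5% CO2. Exposed to 0.10–100 μM against 0.1% DMSO, imaged at 0, 24, 48 and 72 h. Motility from image-overlap AdjustedRandIndex; EC50 from dose-response curves.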

Schistosoma mansoni [4] = experiment: Antischistosomal activity against adult female Schistosoma mansoni BH assessed as inhibition of parasite motility up to 72 hrs by HCS microscopic analysis; assay type: functional, organism-based; how it was run: as §2
[5] = Cytotoxicity against human WSS1 cells assessed as reduction in cell viability after 48 hrs by resazurin assay; assay type: cell-based
How it was run: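 Human kidney WSS-1 epithelial cells grown in DMEM (4.5 g/L glucose, 10% FBS, gentamicin) and seeded at 5×10^4 cells/mL. Dosed 20 h later at 0.2–400 μM for 48 h at 37 °C, 5% CO2. Resazurin (final 0.01 mg/mL) added 4 h before the end; resorufin fluorescence read at ex 560/em 590 nm. Viability taken relative to DMSO (0.2–0.8%); CC50 from a four-parameter logistic fit.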

Schistosoma mansoni [6] = experiment: Antischistosomal activity against Schistosoma mansoni BH schistosomula assessed as morphological changes at 20 uM after 48 hrs by HCS microscopic analysis; assay type: functional, organism-based; how it was run: as §1
Schistosoma mansoni [7] = experiment: Antischistosomal activity against Schistosoma mansoni BH schistosomula assessed as rounding appearance of schistosomula at 20 uM after 48 hrs by HCS microscopic analysis; assay type: functional, organism-based; how it was run: as §1
Schistosoma mansoni [8] = experiment: Antischistosomal activity against Schistosoma mansoni BH schistosomula assessed as darkening of schistosomula at 20 uM after 48 hrs by HCS microscopic analysis; assay type: functional, organism-based; how it was run: as §1
Schistosoma mansoni [9] = experiment: Antischistosomal activity against adult male Schistosoma mansoni BH assessed as inhibition of parasite motility at 20 to 100 uM after 48 to 72 hrs in presence of 0.01% triton X-100 by colloidal aggregation assay; assay type: functional, organism-based
How it was run: (§3)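 Perfused adult worms held singly in complete DMEM at 37 °C, 5% CO2. Incubated with compound at 20 and 100 μM, with or without Triton X-100 (0.01%). HCS motility measured at 48 and 72 h, and activity with detergent compared with activity without it.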

Schistosoma mansoni [10] = experiment: Antischistosomal activity against Schistosoma mansoni BH schistosomula assessed as multiple vacuole appearance at 20 uM after 48 hrs by HCS microscopic analysis; assay type: functional, organism-based; how it was run: as §1
Schistosoma mansoni [11] = experiment: Antischistosomal activity against adult female Schistosoma mansoni BH assessed as inhibition of parasite motility at 20 to 100 uM after 48 to 72 hrs in presence of 0.01% triton X-100 by colloidal aggregation assay; assay type: functional, organism-based; how it was run: as §3
Schistosoma mansoni [12] = experiment: Antischistosomal activity against adult male Schistosoma mansoni BH assessed as inhibition of parasite motility at 20 to 100 uM after 48 to 72 hrs in absence of 0.01% triton X-100 by colloidal aggregation assay; assay type: functional, organism-based; how it was run: as §3
Schistosoma mansoni [13] = experiment: Antischistosomal activity against adult female Schistosoma mansoni BH assessed as inhibition of parasite motility at 20 to 100 uM after 48 to 72 hrs in absence of 0.01% triton X-100 by colloidal aggregation assay; assay type: functional, organism-based; how it was run: as §3
[14] = target: T2, Thioredoxin glutathione reductase (Schistosoma mansoni, UniProt Q962Y6); experiment: Inhibition of Schistosoma mansoni TGR
T2 sequence (Q962Y6 whole entry): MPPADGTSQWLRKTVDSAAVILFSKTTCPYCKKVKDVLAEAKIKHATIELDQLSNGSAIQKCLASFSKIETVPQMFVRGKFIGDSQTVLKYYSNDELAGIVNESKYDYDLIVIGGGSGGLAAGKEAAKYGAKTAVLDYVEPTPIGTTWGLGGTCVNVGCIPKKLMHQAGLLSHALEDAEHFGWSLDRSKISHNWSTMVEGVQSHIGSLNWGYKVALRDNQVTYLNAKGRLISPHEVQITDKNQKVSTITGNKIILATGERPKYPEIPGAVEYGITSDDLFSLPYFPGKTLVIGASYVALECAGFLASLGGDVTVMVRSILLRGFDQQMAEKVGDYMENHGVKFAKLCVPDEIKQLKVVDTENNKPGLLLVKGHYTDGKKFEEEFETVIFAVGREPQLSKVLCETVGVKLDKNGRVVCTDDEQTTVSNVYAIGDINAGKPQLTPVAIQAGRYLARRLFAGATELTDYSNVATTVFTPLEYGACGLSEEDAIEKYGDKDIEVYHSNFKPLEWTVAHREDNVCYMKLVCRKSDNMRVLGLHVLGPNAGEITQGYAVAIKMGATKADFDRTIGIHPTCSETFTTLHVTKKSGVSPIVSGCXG

Schistosoma mansoni [15] = experiment: Antischistosomal activity against adult male Schistosoma mansoni BH assessed as inhibition of parasite motility after 72 hrs by HCS microscopic analysis; assay type: functional, organism-based
How it was run: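 Adult worms perfused from portal hepatic and mesenteric veins of Swiss mice 42–49 days after percutaneous infection with 150 ± 10 cercariae; males placed singly in wells in DMEM with 10% fetal calf serum, 2 mM L-glutamine, penicillin and streptomycin; held overnight at 37 °C, 5% CO2. Exposed to 0.10–100 μM, DMSO 0.1% control. Image-based motility (overlap index) read at 72 h; EC50 from dose-response.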

Row | SMILES | EC50 (Schistosoma mansoni [1]) [µM] | motility inhibition activity call (Schistosoma mansoni [2]) | IC50 (Papain) [µM] | EC50 (Schistosoma mansoni [3]) [µM] | EC50 (Schistosoma mansoni [4]) [µM] | CC50 [5] [µM] | Activity (Schistosoma mansoni [6]) | Activity (Schistosoma mansoni [7]) | Activity (Schistosoma mansoni [8]) | inhibition (Schistosoma mansoni [9]) | Activity (Schistosoma mansoni [10]) | inhibition (Schistosoma mansoni [11]) | inhibition (Schistosoma mansoni [12]) | inhibition (Schistosoma mansoni [13]) | IC50 [14] [µM] | EC50 (Schistosoma mansoni [15]) [µM]
1 | O=C1CC(Sc2nnc[nH]2)C(=O)N1c1ccc(I)cc1 (stereo not drawn) | > 20 | Active | > 100 | 10.2 | 17.9 | 133 | Active |  |  |  |  |  |  |  |  | 
2 | CC(=O)c1ccc(NCCC(=O)c2cccs2)cc1 | > 20 | Active |  |  |  |  | Active |  |  |  |  |  |  |  |  | 
3 | Cc1noc(/C=C/c2ccccn2)c1[N+](=O)[O-] | 3.23 | Active | > 100 | 6.43 | 5.68 | 16.4 | Active | Active | Active | Active | Active | Active | Active | Active |  | 
4 | COc1ccc(C(=O)c2no[n+]([O-])c2C(=O)c2ccc(OC)cc2)cc1 |  |  |  |  |  |  |  |  |  |  |  |  |  |  | 0.1 | 
5 | O=C(C1CCCCC1)N1CC(=O)N2CCc3ccccc3C2C1 (stereo not drawn) [PRAZIQUANTEL] | 1.9 |  |  |  | 0.64 | > 400 |  |  |  |  |  |  |  |  |  | 0.22
6 | O=S(=O)(Cc1ccccc1)c1nc2ccccc2s1 | 2.62 | Active | > 100 | 21.1 | 4.91 | 28.5 | Active | Active | Active | Active | Active | Active | Active | Active |  | 
7 | O=C(CSc1ccccn1)Nc1nonc1[N+](=O)[O-] |  |  |  |  |  |  |  |  |  |  |  |  |  |  | 7.08 | 
8 | COc1ccc(/C=C/[N+](=O)[O-])cc1OC | > 20 | Active | > 100 | 29.8 | 5.77 | 17.5 | Active |  |  | Active |  | Active | Active | Active |  | 
9 | N#Cc1cn(-c2ccccc2)nc1-c1ccco1 | > 20 | Active |  |  |  |  | Active |  |  |  |  |  |  |  |  | 
